In ChEMBL document CHEMBL1125273, “Synthesis and biological evaluation of quinocarcin derivatives: thioalkyl-substituted quinones and hydroquinones” (J Med Chem, 1991):
≈ marks a conversion by molar mass, not a printed value.

Columns and labels:
[1] = Antitumor activity in vivo in CD2F1 mice measured in terms of percent increase in lifespan calculated at a dose of 12.5 mg/kg intraperitoneally on day one.; type: functional; details: Mus musculus, ip, route intraperitoneal
Method in brief: (§1)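 P388 lymphocytic leukemia cells (1×10^6) were implanted ip into CD2F1 mice (about 22 g), five mice per group. Drug was given ip from the day after implantation, either once (day 1) or daily on days 1–5. ILS = (T/C − 1) × 100, where T and C are the median survival times of treated and control mice.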

[2] = Antitumor activity in vivo in CD2F1 mice measured in terms of percent increase in lifespan calculated at a dose of 12.5 mg/kg intraperitoneally on days 1-5.; type: functional; details: Mus musculus, ip, route intraperitoneal; method in brief: as §1
[3] = Ratio of the ILS tested compound/quinocarcin was determined in CD2F1 mice on days 1-5.; type: functional, Mus musculus
Method in brief: (§2)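 CD2F1 mice (5 per group) received 10^6 P388 cells ip. Drug was given ip on day 1 or on days 1–5. ILS was taken as (T/C − 1) × 100 from median survival times, and each compound's ILS was divided by the ILS of quinocarcin.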

[4] = Ratio of the ILS tested compound/quinocarcin was determined for day one in CD2F1 mice.; type: functional, Mus musculus; method in brief: as §2
HeLa = assay: In vitro concentration required to inhibit the growth of HeLa S3 cells by 50%; type: functional, cell-based; details: Homo sapiens
Method in brief: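 HeLa S3 cells (5 × 10⁴) seeded in Eagle's MEM with 10% FBS and 0.06 mg/mL kanamycin; graded drug concentrations, diluted in growth medium, added 24 h after seeding. Incubated 72 h at 37 °C, humidified 5% CO₂. Monolayers then washed, detached with 0.05% trypsin/0.02% EDTA and counted electronically; IC50 taken as concentration giving 50% growth inhibition.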

[5] = Antitumor activity in vivo in CD2F1 mice measured in terms of percent increase in lifespan calculated at a dose of 50 mg/kg intraperitoneally on day one.; type: functional; details: Mus musculus, ip, route intraperitoneal; method in brief: as §1
[6] = Antitumor activity in vivo in CD2F1 mice measured in terms of percent increase in lifespan calculated at a dose of 25 mg/kg intraperitoneally on day one.; type: functional; details: Mus musculus, ip, route intraperitoneal; method in brief: as §1
[7] = Antitumor activity in vivo in CD2F1 mice measured in terms of percent increase in lifespan calculated at a dose of 6.25 mg/kg intraperitoneally on days 1-5.; type: functional; details: Mus musculus, ip, route intraperitoneal; method in brief: as §1
[8] = Antitumor activity in vivo in CD2F1 mice measured in terms of percent increase in lifespan calculated at a dose of 6.25 mg/kg intraperitoneally on day one.; type: functional; details: Mus musculus, ip, route intraperitoneal; method in brief: as §1
[9] = Antitumor activity in vivo in CD2F1 mice measured in terms of percent increase in lifespan calculated at a dose of 3.13 mg/kg intraperitoneally on days 1-5.; type: functional; details: Mus musculus, ip, route intraperitoneal; method in brief: as §1
Homo sapiens [10] = assay: Ratio of ILS tested compound/quinocarcin against human mammary carcinoma MX-1 cell line implanted subcutaneously in mice and the compound administered intravenously at a dose of 2.97 mg/kg on days 1-5.; type: functional; details: route intravenous
CCRF S-180 [11] = assay: Ratio of ILS tested compound/quinocarcin against murine sarcoma S-180 tumor cell line implanted subcutaneously in mice and the compound administered intravenously at a dose of 3.13 mg/kg on days 1-5.; type: functional, Mus musculus; details: route intravenous
Homo sapiens [12] = assay: Ratio of ILS tested compound/quinocarcin against human mammary carcinoma MX-1 cell line implanted subcutaneously in mice and the compound administered intravenously at a dose of 4.67 mg/kg on days 1-5.c means number of cured mice.; type: functional; details: route intravenous
CCRF S-180 [13] = assay: Ratio of ILS tested compound/quinocarcin against murine sarcoma S-180 tumor cell line implanted subcutaneously in mice and the compound administered intravenously at a dose of 12.5 mg/kg on days 1-5.; type: functional, Mus musculus; details: route intravenous
[14] = Antitumor activity in vivo in CD2F1 mice measured in terms of percent increase in lifespan calculated at a dose of 1.56 mg/kg intraperitoneally on days 1-5.; type: functional; details: Mus musculus, ip, route intraperitoneal; method in brief: as §1

Row | Compound | ILS at 12.5 mg/kg [1] [%] | R [3] | R [4] | IC50 (HeLa) [µg/mL] | ILS at 6.25 mg/kg [7] [%] | ILS at 6.25 mg/kg [8] [%] | also measured
1 | COC1=C(SC(C)C)C(=O)C2=C(C1=O)[C@H](CO)N1C(C#N)[C@@H]3C[C@@H](C(=O)O)[C@H]([C@@H]1C2)N3C (some centres undefined) | 21 | 0.68 | 0.58 | 1.12 (≈ 2.43 µM) | – | – | ILS at 12.5 mg/kg [2]: 51%
2 | COc1c2c(c(OC)c(SC(C)C)c1SC(C)C)[C@H](CO)N1C(C#N)[C@@H]3C[C@@H](C(=O)O)[C@H]([C@@H]1C2)N3C (some centres undefined) | – | – | – | 0.17 (≈ 0.317 µM) | – | – | ILS at 50 mg/kg [5]: 7%
3 | CCCSC1=C(SCCC)C(=O)C2=C(C[C@H]3[C@H]4[C@H](C(=O)O)C[C@@H](C(C#N)N3[C@H]2CO)N4C)C1=O (some centres undefined) | – | 0.48 | 1.17 | 0.05 (≈ 0.0989 µM) | 42 | – | ILS at 25 mg/kg [6]: 56%
4 | CCSC1=C(SCC)C(=O)C2=C(C[C@H]3[C@H]4[C@H](C(=O)O)C[C@@H](C5OC[C@@H]2N53)N4C)C1=O (some centres undefined) | – | 0.93 | 1.33 | 0.08 (≈ 0.178 µM) | – | 64 | ILS at 3.13 mg/kg [9]: 82%
5 | CCSc1c(O)c2c(c(O)c1OC)[C@H](CO)N1C(C#N)[C@@H]3C[C@@H](C(=O)O)[C@H]([C@@H]1C2)N3C (some centres undefined) | 28 | 0.79 | 0.65 | 1.18 (≈ 2.62 µM) | 58 | – | –
6 | COC1=C(SC(C)C)C(=O)C2=C(C[C@H]3[C@H]4[C@H](C(=O)O)C[C@@H](C(C#N)N3[C@H]2CO)N4C)C1=O (some centres undefined) | 17 | 1 | – | 0.56 (≈ 1.21 µM) | – | – | ILS at 12.5 mg/kg [2]: 75%
7 | COC1=C(SC(C)C)C(=O)C2=C(C1=O)[C@@H]1COC3[C@@H]4C[C@@H](C(=O)O)[C@H]([C@H](C2)N31)N4C (some centres undefined) | – | 1 | 1.29 | 0.79 (≈ 1.82 µM) | 81 | 31 | –
8 | CN1[C@@H]2[C@H](C(=O)O)C[C@H]1C(C#N)N1[C@@H](CO)C3=C(C[C@@H]21)C(=O)C(SCCO)=C(SCCO)C3=O (some centres undefined) | 26 | – | 0.62 | 2.47 (≈ 4.85 µM) | 20 | – | –
9 | CC(C)Sc1c(O)c2c(c(O)c1SC(C)C)[C@H](CO)N1C(C#N)[C@@H]3C[C@@H](C(=O)O)[C@H]([C@@H]1C2)N3C (some centres undefined) | 51 | 1.09 | 1 | < 0.03 | 102 | – | –
10 | CC(C)SC1=C(SC(C)C)C(=O)C2=C(C[C@H]3[C@H]4[C@H](C(=O)O)C[C@@H](C5OC[C@@H]2N53)N4C)C1=O (some centres undefined) | – | 1.11 | 1.57 | 0.0019 (≈ 0.00397 µM) | – | 69 | ILS at 3.13 mg/kg [9]: 98%; T/C (Homo sapiens [10]): 0.046; T/C (CCRF S-180 [11]): 0.73; T/C (Homo sapiens [12]): 0
11 | CCSC1=C(OC)C(=O)C2=C(C[C@H]3[C@H]4[C@H](C(=O)O)C[C@@H](C(C#N)N3[C@H]2CO)N4C)C1=O (some centres undefined) | – | 0.65 | 0.67 | 2.42 (≈ 5.41 µM) | 51 | 29 | T/C (CCRF S-180 [13]): 0.47
12 | COC1=C(SC(C)C)C(=O)C2=C(C[C@H]3[C@H]4[C@H](C(=O)O)C[C@@H](C5OC[C@@H]2N53)N4C)C1=O (some centres undefined) | – | 0.63 | 1.25 | 2.37 (≈ 5.45 µM) | – | 30 | ILS at 1.56 mg/kg [14]: 51%
